Source: PubChem BioAssay
Sampled rows, rich in hits. Any-hit rate of the full collection: about 2.1%.
Hck Nef HTS = human Hck-Nef kinase inhibition; Recombinant Hck-YEEI plus Nef, Z-Lyte FRET kinase assay; P08631; inhibition, % at 20 µM; AID 463187; hit rate 0.68% among 220,000;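 active = Hck-Nef kinase inhibition above about 50%, limit read from the data; inactive = inhibition below that limit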;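 also: 0% = DMSO with Hck plus Nef and 100% = Hck alone without Nef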
Target sequence (P08631 whole entry, looked up): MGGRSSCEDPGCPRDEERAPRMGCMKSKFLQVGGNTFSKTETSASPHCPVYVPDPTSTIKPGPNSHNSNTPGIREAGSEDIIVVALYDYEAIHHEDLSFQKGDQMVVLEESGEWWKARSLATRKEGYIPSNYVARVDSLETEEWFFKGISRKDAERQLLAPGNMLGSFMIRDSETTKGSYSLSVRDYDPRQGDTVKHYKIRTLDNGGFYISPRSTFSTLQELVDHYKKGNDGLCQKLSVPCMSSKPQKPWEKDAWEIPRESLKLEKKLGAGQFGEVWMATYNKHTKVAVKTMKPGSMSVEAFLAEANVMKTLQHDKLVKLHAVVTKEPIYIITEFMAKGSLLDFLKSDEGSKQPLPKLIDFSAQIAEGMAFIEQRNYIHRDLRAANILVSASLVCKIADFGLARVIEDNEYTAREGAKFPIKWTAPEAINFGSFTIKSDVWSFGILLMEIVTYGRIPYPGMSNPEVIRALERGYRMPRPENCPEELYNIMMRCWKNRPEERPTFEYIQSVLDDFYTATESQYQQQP
Runt-SMMHC FRET = blocks binding of human RUNX1 Runt domain to CBFb-SMMHC; Cerulean-Runt/Venus-CBFb-SMMHC FRET ratio 530/480, 1 h; inhibition, % at 20 µM; hit rate 0.74% among 220,000; AID 1434;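 active = mean inhibition across duplicate retests at 20 µM reaching about 50%, limit read from the data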;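 also: 0% = DMSO wells and 100% = wells with excess untagged CBFb-SMMHC; inhibitors lower the FRET ratio by blocking Runt binding to CBFb-SMMHC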
Pemphigus Ab inh = human desmoglein-3 autoantibody binding inhibition. hit rate 0.48% among 310,000. AID 588358. binding (percent of control), % at 10 µM. DSG3-coupled beads, scFv-anti-DSG3-GFP binding, flow cytometry; hits give low values;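 active = binding more than 3 SD below its plate's average and above zero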;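 also: hits lower antibody fragment binding to DSG3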
RanGTP-Impb inh = inhibitors of RanGTP-importin-beta interaction, primary screen, biochemical, FRET, CFP-Ran, YFP-importin-beta, homogeneous | AID 2216 | inhibition, % (no concentration beside the values) | cell-free CFP-Ran/YFP-importin-beta FRET ratio | hit rate 1.1% among 300,000;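 active = more than half of the replicate wells show a fall in the fluorescence ratio signal beyond about 16%, limit read from the data, passing the limit was not always enough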;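 also: 0% = DMSO wells and 100% = Ran loaded with GDP instead of GTP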
Runt-CBFb FRET = Runt domain-CBFb interaction inhibition | Q01196+Q13951 | Cerulean-Runt/Venus-CBFb FRET ratio 530/480, 1 h | inhibition, % at 20 µM | hit rate 0.46% among 220,000;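 active = inhibition over about 50% at 20 µM in the single-dose screen, limit read from the data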;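 also: 0% = DMSO wells and 100% = excess unlabeled CBFb competitor control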
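test system = Cerulean-Runt domain fusion protein, energy donor | probe or stimulus = Venus-CBFb binding partner, 100 nM | incubation = two 1 h room-temperature incubations shielded from light | detection = fluorescence energy transfer, 422 nm excitation, 530/480 nm emission | measure = loss of energy transfer signal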
p-CIP stab down = lowers stability of the mouse p/CIP coactivator protein; F442A p/CIP-EGFP cells, EGFP fluorescence, 16 h; Q05BA5; decrease of EGFP signal, % at 10 µM; AID 1984; hit rate 0.01% among 290,000;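 active = EGFP signal decrease of at least 30% at 10 µM or well 3 SD below plate mean, unless failing retest; inactive = the rest, including hits failing retest or dose response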
YIC FRET counter = counter-screen: alters YIC FRET probe signal. shares compounds with RanGTP-Impb inh. Purified YIC probe, intramolecular FRET ratio YFP/CFP. IC50, µM. hit rate 40% among 1,000. AID 435026;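 active = fitted half-maximal inhibitory concentration no more than tenfold above the top dose tested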
* = called active by the depositor; ? = inconclusive; nt = not tested or not shown.

SMILES	Hck Nef HTS	Runt-SMMHC FRET	Pemphigus Ab inh	RanGTP-Impb inh	Runt-CBFb FRET	p-CIP stab down	YIC FRET counter
O=[N+]([O-])c1ccc(Cl)c(S(=O)(=O)Nc2cccc(-c3ccc(N4CCCC4)nn3)c2)c1	nt	nt	108	?	nt	nt	nt
Cc1ccc2cc(C(c3nnnn3Cc3ccccc3)N3CCc4ccccc43)c(=O)[nH]c2c1 (configuration not stated)	1	2	98	6	14	-4	nt
O=c1cc(N2CCN(c3ccccc3)CC2)[nH]c(=O)n1Cc1ccc(F)cc1	13	4	96	1	0	-14	nt
COCCN1C=C(C(=O)OC)C(c2ccc(Cl)cc2)C(C(=O)OC)=C1	75*	105*	106	41*	94*	0	13*
Cc1c(N=Cc2ccco2)c(=O)n(-c2ccccc2)n1C	2	-5	104	1	-1	-1	nt
Cc1ccccc1NC(=O)/C(C#N)=C\c1cn(CC(=O)O)c2ccccc12	29	nt	102	20*	nt	5	51*
Cc1ccc(C)c2nc(N3CCCC3)c(C#N)cc12	6	94*	94	51*	67*	-12	1.2*
COCCNC(=O)/C(C#N)=C/c1c(N2CCN(c3ccc(OC)cc3)CC2)nc2c(C)cccn2c1=O	nt	nt	106	19*	nt	-5	46*
COC(=O)C1=C(N)Oc2cc(C)n(CC3CCCO3)c(=O)c2C1c1ccccc1OC (configuration not stated)	0	-2	98	5	2	-10	nt
COc1cccc(C(=O)c2c(-c3ccccc3)ncc3cc(OC)c(OC)cc23)c1	nt	nt	94	nt	nt	nt	nt
Cc1ccc(OCC(=O)N2CCCCCC2)c(C)c1	1	3	101	17*	-1	-8	>50
O=C(Nc1nc2ccc(S(=O)(=O)N3CCCCC3)cc2s1)c1cccnc1	1	-7	150	22*	-11	-10	>26
CCOc1ccc(C(=O)c2cc3ccc(O)cc3oc2=O)cc1	32	90*	100	53*	86*	4	8*
COc1cccc(C2=NOC(C(=O)Nc3cc(C)on3)C2)c1 (configuration not stated)	13	-6	88	19*	2	-12	>50
CCOC(=O)C1=C(C)Nc2ccc(C)cc2S1	0	4	108	?	1	6	nt
Fc1ccc(-c2cc(C(F)(F)F)n3ncnc3n2)cc1	20	1	98	3	2	9	nt
COCCNC(=O)/C(C#N)=C/c1cn(CC(=O)NCc2ccco2)c2ccccc12	-5	4	105	27*	-19	1	44*
N#CCCN(C(=O)Nc1ccc(Cl)cc1)c1ccccc1	-9	-4	nt	96*	-1	-3	>50
CCOC(=O)c1ccc(-c2c(-c3ccccc3OC)sc3ccc(OC)cc23)cc1F	nt	nt	99	nt	nt	nt	nt
COc1ccccc1S(=O)Cc1ccc(C(=O)O)o1 (configuration not stated)	1	3	103	20*	nt	-7	>50
CC1(C)CC(=O)C=C(Nc2ccc(S(N)(=O)=O)cc2)C1	14	1	100	22*	0	-4	>50
COc1cccc(-c2coc3c(C)c4oc(=O)c(CC(=O)O)c(C)c4cc23)c1	nt	nt	98	24*	nt	-6	>50
CCn1c(=O)cc(N2CCC3(CC2)OCCO3)[nH]c1=O	3	1	106	24*	3	0	>50
O=c1[nH]c(-c2ccc(F)cc2)nc2c1sc(=S)n2-c1ccccc1	1	3	95	0	-1	-11	nt
OCCC1CN(Cc2cccn2-c2cccnc2)CCN1Cc1ccc(F)cc1 (configuration not stated)	14	-1	104	27*	0	-6	>50
SMILES	Hck Nef HTS	Runt-SMMHC FRET	Pemphigus Ab inh	RanGTP-Impb inh	Runt-CBFb FRET	p-CIP stab down	YIC FRET counter
Cc1c(CC(=O)NCC(=O)N[C@H](Cc2ccccc2)C(=O)O)c(=O)oc2cc(O)ccc12	nt	nt	103	16*	nt	6	46*
COC(=O)C1=C(C)N(C)C(C)=C(C(=O)OC)C1c1ccsc1	0	0	nt	2	-2	3	nt
COCc1ccc(CN2CCCC(CO)(Cc3ccccc3C)C2)o1 (configuration not stated)	20	0	98	23*	-1	-3	>50
COc1ccc(C(CNC(=O)c2cc(F)c(F)c(F)c2F)N2CCOCC2)cc1 (configuration not stated)	-3	1	103	19*	0	-12	>50
Cc1ccc2oc(=O)c3cc(C(=O)NCCCN4CCCCCC4)sc3c2c1	nt	nt	108	3	nt	1	nt
Cc1cccn2c(=O)c(/C=C(\C#N)C(N)=O)c(Oc3ccccc3)nc12	16	119*	104	25*	11	4	1.6*
COc1ccc(NC(=O)CN2C(=O)CC(C)S(=O)(=O)c3ccccc32)cc1 (configuration not stated)	nt	nt	109	18*	nt	5	>50
Cc1ccc(C2NC(=O)c3c(sc(C)c3C)N2)c(O)c1 (configuration not stated)	2	21	110	24*	5	8	>50
O=C(CSc1nnc(-c2ccc(F)cc2)o1)Nc1ccc(S(=O)(=O)N2CCCC2)cc1	2	1	100	17*	-2	4	>50
CC(c1nc2ccccc2n1Cc1ccccc1)N1CCCCC1 (configuration not stated)	nt	nt	99	26*	nt	-2	>50
Cc1cccc(N2C(=O)/C(=C/c3cccnc3)SC2=S)c1	23	1	104	19*	2	-4	>50
O=C(Cn1c(=O)oc2ccccc21)Nc1nc(-c2ccccc2)cs1	-1	-2	107	-2	1	1	nt
Cc1cc(C(F)(F)F)c(C#N)c(SCC(=O)Nc2nc3ccccc3s2)n1	-3	6	125	-24	-5	-18	nt
COc1ccccc1C1C(C(N)=O)=C(C)Nc2ncnn21 (configuration not stated)	7	2	98	23*	0	2	>50
O=C(CCNC(=O)c1ccco1)Nc1ccc(OC(F)(F)F)cc1	nt	nt	94	2	nt	-12	nt
COC(=O)Cc1c(C)c2cc(Cl)c(OC(=O)c3ccco3)cc2oc1=O	102*	141*	107	47*	98*	-9	21*
COc1ccc(Cn2c(O)c(C=Nc3ccccc3C(=O)O)c3ccccc3c2=O)cc1	24	3	108	6	2	-6	nt
CC(=O)c1cccc(NC(=O)NNC(=O)c2ccc(-c3ccccc3)cc2)c1	nt	nt	nt	1	nt	0	nt
